Test results reported in ChEMBL document CHEMBL1132218, “3-Amino-5-phenoxythiophenes: syntheses and structure-function studies of a novel class of inhibitors of cellular L-triiodothyronine uptake” (J Med Chem, 1999).

Experiments:
[1] = Partition coefficient (logP); type: physicochemical; settings: octanol/water
How it was run: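 Octanol–water partition coefficient calculated computationally, not measured experimentally.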

HepG2 = experiment: Compound was tested for inhibition of L-T3 (triiodothyronine) uptake in human HepG2 hepatoma cells at 10e-5 M; type: functional
How it was run: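 HepG2 cells kept in DMEM with 10% FCS at 37 °C, grown to confluence (2×10⁶ cells/well), then serum-free overnight. Incubated 2 min at 37 °C in DMEM with 10^-11 M [¹²⁵I]-L-T₃; solvent-matched controls; nondisplaceable uptake from duplicates with 10^-5 M unlabeled L-T₃. Five PBS (pH 7.4) washes at room temperature, 0.1 M NaOH harvest, cell-associated radioactivity counted.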

Row | Structure (SMILES) | logP [1] | inhibition at 10 µM (HepG2) [%]
1 | Cc1cccc(Oc2sc(C#N)c(N)c2C#N)c1 | 3.04 | 26
2 | N#Cc1c(Oc2ccccc2)sc(C(=O)c2ccc([N+](=O)[O-])cc2)c1N | 4.53 | 18
3 | N#Cc1c(Oc2ccccc2)sc(C(=O)c2ccccc2)c1N | 4.75 | 61
4 | N#Cc1sc(Oc2ccccc2)c(C#N)c1N | 2.54 | 21
5 | Cc1cccc(Oc2sc(C(=O)c3ccc([N+](=O)[O-])cc3)c(N)c2C#N)c1 | 5.03 | 16
6 | Cc1cccc(Oc2sc(C(=O)c3ccccc3)c(N)c2C#N)c1 | 5.25 | 57
7 | Cc1cccc(Oc2sc(C(N)=O)c(N)c2C#N)c1 | 2.69 | 23

The next lines start with results.

Row | logP [1] | Structure (SMILES) | inhibition at 10 µM (HepG2) [%]
8 | 3.66 | COC(=O)c1sc(Oc2ccccc2)c(C#N)c1N | 41
9 | 4.16 | COC(=O)c1sc(Oc2cccc(C)c2)c(C#N)c1N | 19
10 | 2.19 | N#Cc1c(Oc2ccccc2)sc(C(N)=O)c1N | 14
11 | 3.61 | COC(=O)c1sc(Oc2cccc(C)c2)c(C(N)=O)c1N | 40
12 | 3.6 | NC(=O)c1c(Oc2ccccc2)sc(C(=O)c2ccccc2)c1N | 60
13 | 3.11 | COC(=O)c1sc(Oc2ccccc2)c(C(N)=O)c1N | 26
